In ChEMBL document CHEMBL1124618, “Synthesis of the 2-chloro analogues of 3'-deoxyadenosine, 2',3'-dideoxyadenosine, and 2',3'-didehydro-2',3'-dideoxyadenosine as potential antiviral agents” (1989):

Columns and labels:
Homo sapiens [1] = organism: Homo sapiens; assay: Compound was tested for its effect on Reverse Transcriptase (RT) production by HIV-Infected Human T4+ Lymphocytes (C8166) at 2 uM; format: functional
Homo sapiens [2] = organism: Homo sapiens; assay: Compound was tested for its relative effect on p24 viral core protein production by HIV -infected human T4+ lymphocytes (C8166) at 20 uM; format: functional
Homo sapiens [3] = organism: Homo sapiens; assay: Compound was tested for its effect on Reverse Transcriptase (RT) production by HIV-Infected Human T4+ Lymphocytes (C8166) at 20 uM; format: functional
Homo sapiens [4] = organism: Homo sapiens; assay: Compound was tested for its effect on Reverse Transcriptase (RT) production by HIV-Infected Human T4+ Lymphocytes (C8166) at 100 uM; format: functional
Homo sapiens [5] = organism: Homo sapiens; assay: Compound was tested for its effect on the growth of human T4+ lymphocytes (C8166) in culture at 1000 uM; format: functional
Homo sapiens [6] = organism: Homo sapiens; assay: Compound was tested for its relative effect on p24 viral core protein production by HIV -infected human T4+ lymphocytes (C8166) at 200 uM; format: functional
Homo sapiens [7] = organism: Homo sapiens; assay: Compound was tested for its effect on the growth of human T4+ lymphocytes (C8166) in culture at 100 uM; format: functional
Homo sapiens [8] = organism: Homo sapiens; assay: Compound was tested for its effect on Reverse Transcriptase (RT) production by HIV-Infected Human T4+ Lymphocytes (C8166) at 200 uM; format: functional
Homo sapiens [9] = organism: Homo sapiens; assay: Compound was tested for its relative effect on p24 viral core protein production by HIV -infected human T4+ lymphocytes (C8166) at 100 uM; format: functional
Homo sapiens [10] = organism: Homo sapiens; assay: Compound was tested for its effect on the growth of human T4+ lymphocytes (C8166) in culture at 500 uM; format: functional
Homo sapiens [11] = organism: Homo sapiens; assay: Compound was tested for its effect on the growth of human T4+ lymphocytes (C8166) in culture at 10 uM; format: functional
Homo sapiens [12] = organism: Homo sapiens; assay: Compound was tested for its effect on the growth of human T lymphocytes (SupT1) in culture at 1 uM; format: functional
Method in brief: (§1)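 Uninfected lymphocyte lines (Raji B cells or SupT1 T cells) kept in growth medium and given drug dilutions. After 48 h, cells stained with trypan blue and counted. Viable cells (dye exclusion) expressed as percentage of untreated controls. Values from a typical experiment.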

SC-1 (Mus musculus) [13] = assay: Compound was tested for its effect on the growth of mouse fibroblasts (SC-1) in culture at 1 uM
Homo sapiens [14] = organism: Homo sapiens; assay: Compound was tested for its effect on the growth of human T lymphocytes (SupT1) in culture at 10 uM; format: functional; method in brief: as §1
Homo sapiens [15] = organism: Homo sapiens; assay: Compound was tested for its effect on the growth of human B lymphocytes (Raji) in culture at 1 uM; format: functional; method in brief: as §1
Homo sapiens [16] = organism: Homo sapiens; assay: Compound was tested for its effect on the growth of human T lymphocytes (SupT1) in culture at 1000 uM; format: functional; method in brief: as §1
Homo sapiens [17] = organism: Homo sapiens; assay: Compound was tested for its effect on the growth of human T lymphocytes (SupT1) in culture at 100 uM; format: functional; method in brief: as §1
Homo sapiens [18] = organism: Homo sapiens; assay: Compound was tested for its effect on the growth of human B lymphocytes (Raji) in culture at 1000 uM; format: functional; method in brief: as §1
Homo sapiens [19] = organism: Homo sapiens; assay: Compound was tested for its effect on the growth of human B lymphocytes (Raji) in culture at 10 uM; format: functional; method in brief: as §1
Homo sapiens [20] = organism: Homo sapiens; assay: Compound was tested for its effect on the growth of human B lymphocytes (Raji) in culture at 500 uM; format: functional; method in brief: as §1
Homo sapiens [21] = organism: Homo sapiens; assay: Compound was tested for its effect on the growth of human T lymphocytes (SupT1) in culture at 500 uM; format: functional; method in brief: as §1
SC-1 (Mus musculus) [22] = assay: Compound was tested for its effect on the growth of mouse fibroblasts (SC-1) in culture at 100 uM
Homo sapiens [23] = organism: Homo sapiens; assay: Compound was tested for its effect on the growth of human B lymphocytes (Raji) in culture at 100 uM; format: functional; method in brief: as §1
SC-1 (Mus musculus) [24] = assay: Compound was tested for its effect on the growth of mouse fibroblasts (SC-1) in culture at 10 uM
Homo sapiens [25] = organism: Homo sapiens; assay: Compound was tested for its effect on reverse transcriptase of HIV-infected human T4+ lymphocytes (C8166) at 20 uM; format: functional
Method in brief: (§2)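 C8166 T4+ cells (~2 × 10⁵ per well) exposed to drug dilutions, then infected with 2500 RT units of cell-free HIV HXBc2 strain; FBS heat-inactivated (55 °C, 60 min) or not. Drug-containing medium replaced every 3 days. On day 6, RT activity measured in cell supernatants and compared with untreated controls.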

Homo sapiens [26] = organism: Homo sapiens; assay: Compound was tested for its effect on reverse transcriptase of HIV-infected human T4+ lymphocytes (C8166) at 2 uM; format: functional; method in brief: as §2

| Compound | Control (Homo sapiens [1]) [%] | p24 (Homo sapiens [2]) [ng/mL] | Control (Homo sapiens [3]) [%] | Control (Homo sapiens [4]) [%] | Control (Homo sapiens [5]) [%] | p24 (Homo sapiens [6]) [ng/mL] | Control (Homo sapiens [7]) [%] | Control (Homo sapiens [8]) [%] | p24 (Homo sapiens [9]) [ng/mL] | Control (Homo sapiens [10]) [%] | Control (Homo sapiens [11]) [%] | also measured |
| --- | --- | --- | --- | --- | --- | --- | --- | --- | --- | --- | --- | --- |
| Nc1nc(Cl)nc2c1ncn2C1CCC(CO)O1 (configuration not stated) | 100 | 16 | 57 | 3 | 0 | 0.2 | 77 | <1 | 2.2 | 37 | 94 |  |
| Nc1ncnc2c1ncn2[C@H]1CC[C@@H](CO)O1 | 25 | 28 | 25 | <1 | 91 | 0.2 | 116 | <1 | 1.8 | 90 | 116 |  |
| Nc1nc(Cl)nc2c1ncn2C1OC(CO)CC1O (configuration not stated) |  |  |  |  |  |  |  |  |  |  |  | Control (Homo sapiens [12]): 100%; Control (SC-1 (Mus musculus) [13]): 82%; Control (Homo sapiens [14]): 81%; Control (Homo sapiens [15]): 98%; Control (Homo sapiens [16]): 8%; Control (Homo sapiens [17]): 73%; Control (Homo sapiens [18]): 3%; Control (Homo sapiens [19]): 69%; Control (Homo sapiens [20]): 8%; Control (Homo sapiens [21]): 13%; Control (SC-1 (Mus musculus) [22]): 2%; Control (Homo sapiens [23]): 43%; Control (SC-1 (Mus musculus) [24]): 53% |
| Nc1nc(Cl)nc2c1ncn2C1C=CC(CO)O1 (configuration not stated) |  |  |  |  |  |  |  |  |  |  |  | Control (Homo sapiens [25]): 25%; Control (Homo sapiens [26]): 53% |
